Assays:
[1] = Therapeutic index ([…]) was evaluated; conditions: read-out: TI50
[2] = test system: CEM-SS; assay: (§1) Compound concentration that provides 50% cytoprotection on CEM-SS cells and HIV-1RF was measured using XTT assay.; assay type: functional, cell-based; conditions: Homo sapiens
Procedure, shortened: (§2)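 CEM-SS cells infected with HIV-1RF. EC50 is the concentration giving 50% cytoprotection. CC50 is the concentration eliciting 50% cell death.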

[3] = test system: CEM-SS; assay: (§3) CC50 reflects the drug concentration that elicits 50% cell death of CEM-SS cells and HIV-1RF was measured using XTT assay.; assay type: functional; conditions: Homo sapiens; procedure, shortened: as §2
[4] = test system: Human immunodeficiency virus 1; assay: as §3; assay type: functional; conditions: Human immunodeficiency virus 1, CEM-SS; procedure, shortened: as §2
[5] = test system: Human immunodeficiency virus 1; assay: Compound concentration that provides 50% cytoprotection on PBMC cultures and HIV-1RF was measured using XTT assay.; assay type: functional, organism-based
[6] = test system: Human immunodeficiency virus 1; assay: CC50 reflects the drug concentration that elicits 50% cell death of PBMC cultures and HIV-1RF was measured using XTT assay.; assay type: functional
[7] = test system: Human immunodeficiency virus 1; assay: as §1; assay type: functional, organism-based; conditions: Human immunodeficiency virus 1, CEM-SS; procedure, shortened: as §2

Row | SMILES | selectivity ratio [1] | EC50 [2] | CC50 [3] | CC50 [4] | EC50 [5] | CC50 [6] | EC50 [7]
1 | O=S1(=O)C[C@H](O)[C@H](O)CS1 | 27.9 | 6.6 µM | 184 µM |  |  |  | 
2 | NC(=O)c1cccc(N=O)c1 |  |  |  | 10.6 µM | 1.56 µM | 50 µM | 
3 | NS(=O)(=O)c1ccc(NC(=O)c2ccccc2SSc2ccccc2C(=O)Nc2ccc(S(N)(=O)=O)cc2)cc1 | > 87 |  |  | > 200 µM |  |  | 2.3 µM
4 | NC(=O)/N=N/C(N)=O [E927A] | > 5.3 |  |  | > 200 µM |  |  | 38 µM
